In ChEMBL document CHEMBL3271979, “Inhibition of solid tumors by nitrosoureas. 1. Lewis lung carcinoma” (1977):
The source made the active and inactive calls. The calls are words filed in the database; no cut-off is given here.

Assays:
Mus musculus [1] = test: Antitumor activity against mouse advanced Lewis lung carcinoma allografted in ip dosed BDF1 mouse assessed as complete regression of established tumor administered as single dose on day 6 or 7 post-tumor implantation; format: functional, organism-based
Summary of the method: (§1)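 BDF1 mice (C57Blk/6 × DBA/2) implanted sc by trocar with Lewis lung tumor fragments of about 40 mg, taken only from bacteriologically sterile donor tumors. Mice bearing tumors of about 400 mg (day 6-7) were selected. Each received a single ip dose on day 7, at or below the LD10 in normal mice. Groups were of 10 mice. Tumor weight was taken from calipers as w = ab²/2, measured at least twice weekly. Matched non-tumor mice served as toxicity controls.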

[2] = Ratio of ED50 for antitumor activity against mouse L1210 cells allografted in ip dosed mouse to LD10 for mouse
Mus musculus [3] = test: Antitumor activity against mouse early Lewis lung carcinoma allografted in ip dosed BDF1 mouse assessed as disease cure administered as single dose on 1 or 2 days post-tumor implantation measured for 80 days post-drug treatment; format: functional
Summary of the method: (§2)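 BDF1 mice implanted sc by trocar with ~40 mg Lewis lung fragments from sterile donor tumors. A single ip dose was given on day 1 or 2 after implant, in water or saline vehicle. Cures were scored in animals observed for at least 80 days after treatment. Drug-toxicity controls were matched non-tumor-bearing mice monitored for body weight and deaths.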

[4] = Antitumor activity against mouse advanced Lewis lung carcinoma allografted in BDF1 mouse assessed as increase in host life span at 144 mg/kg, ip administered as single dose on 7th day post-tumor implantation; format: functional; details: route intraperitoneal
Summary of the method: (§3)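 BDF1 mice (C57Blk/6 × DBA/2) implanted sc by trocar with about 40 mg Lewis lung tumor fragments from bacteriologically sterile donors. Advanced-disease groups held tumors of about 400 mg by day 6-7, sized by caliper (w = ab²/2). Single ip injection on day 7, in water or saline vehicle, at or below the LD10 in normal mice. Tumors measured at least twice weekly.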

Mus musculus [5] = test: Antitumor activity against mouse advanced Lewis lung carcinoma allografted in ip dosed BDF1 mouse assessed as disease cure administered as single dose on day 6 or 7 post-tumor implantation; format: functional, organism-based; summary of the method: as §1
Mus musculus [6] = test: Antitumor activity against mouse advanced Lewis lung carcinoma allografted in BDF1 mouse assessed as disease cure at 144 mg/kg, ip administered as single dose on 7th day post-tumor implantation measured for 80 days post-drug treatment; format: functional, organism-based; set-up: dose 144 mg/kg; summary of the method: as §1
Mus musculus [7] = test: Antitumor activity against mouse early Lewis lung carcinoma allografted in ip dosed BDF1 mouse administered as single dose on 1 or 2 days post-tumor implantation measured for 80 days post-drug treatment; format: functional, organism-based; summary of the method: as §2
Mus musculus [8] = test: Antitumor activity against mouse advanced Lewis lung carcinoma allografted in BDF1 mouse assessed as complete regression of established tumor at 62 mg/kg, ip administered as single dose on 7th day post-tumor implantation; format: functional, organism-based; set-up: dose 62 mg/kg; summary of the method: as §3
[9] = Antitumor activity against mouse advanced Lewis lung carcinoma allografted in BDF1 mouse assessed as increase in host life span at 62 mg/kg, ip administered as single dose on 7th day post-tumor implantation; format: functional; details: route intraperitoneal; summary of the method: as §3
Mus musculus [10] = test: Antitumor activity against mouse advanced Lewis lung carcinoma allografted in BDF1 mouse assessed as disease cure at 93 mg/kg, ip administered as single dose on 7th day post-tumor implantation measured for 80 days post-drug treatment; format: functional, organism-based; set-up: dose 93 mg/kg; summary of the method: as §3
Mus musculus [11] = test: Antitumor activity against mouse advanced Lewis lung carcinoma allografted in BDF1 mouse assessed as disease cure at 62 mg/kg, ip administered as single dose on 7th day post-tumor implantation measured for 80 days post-drug treatment; format: functional, organism-based; set-up: dose 62 mg/kg; summary of the method: as §3
[12] = Antitumor activity against mouse advanced Lewis lung carcinoma allografted in ip dosed BDF1 mouse assessed as increase in host lifespan administered as single dose on day 6 or 7 post-tumor implantation; format: functional
Summary of the method: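 Advanced Lewis lung model: about 40 mg fragments implanted sc by trocar into BDF1 mice, and mice with tumors of about 400 mg (day 6-7) selected. Tumor weight from calipers, w = ab²/2. Agent given as one ip dose in distilled water or physiological saline. Nontumor-bearing mice received matching doses as toxicity controls.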

[13] = Antitumor activity against mouse advanced Lewis lung carcinoma allografted in BDF1 mouse assessed as increase in host life span at 93 mg/kg, ip administered as single dose on 7th day post-tumor implantation; format: functional; details: route intraperitoneal; summary of the method: as §3
Mus musculus [14] = test: Antitumor activity against mouse advanced Lewis lung carcinoma allografted in BDF1 mouse assessed as complete regression of established tumor at 93 mg/kg, ip administered as single dose on 7th day post-tumor implantation; format: functional, organism-based; set-up: dose 93 mg/kg; summary of the method: as §3
Mus musculus [15] = test: Antitumor activity against mouse advanced Lewis lung carcinoma allografted in BDF1 mouse assessed as complete regression of established tumor at 9 mg/kg, ip administered as single dose on 7th day post-tumor implantation; format: functional, organism-based; set-up: dose 9 mg/kg; summary of the method: as §1
Mus musculus [16] = test: Antitumor activity against mouse advanced Lewis lung carcinoma allografted in BDF1 mouse assessed as disease cure at 9 mg/kg, ip administered as single dose on 7th day post-tumor implantation measured for 80 days post-drug treatment; format: functional, organism-based; set-up: dose 9 mg/kg; summary of the method: as §1
[17] = Antitumor activity against mouse advanced Lewis lung carcinoma allografted in BDF1 mouse assessed as increase in host life span at 9 mg/kg, ip administered as single dose on 7th day post-tumor implantation; format: functional; details: route intraperitoneal; summary of the method: as §3
Mus musculus [18] = test: Antitumor activity against mouse advanced Lewis lung carcinoma allografted in BDF1 mouse assessed as disease cure at 52 mg/kg, ip administered as single dose on 7th day post-tumor implantation measured for 80 days post-drug treatment; format: functional, organism-based; set-up: dose 52 mg/kg; summary of the method: as §1
[19] = Antitumor activity against mouse advanced Lewis lung carcinoma allografted in BDF1 mouse assessed as increase in host life span at 52 mg/kg, ip administered as single dose on 7th day post-tumor implantation; format: functional; details: route intraperitoneal; summary of the method: as §3
[20] = Antitumor activity against mouse advanced Lewis lung carcinoma allografted in BDF1 mouse assessed as increase in host life span at 67 mg/kg, ip administered as single dose on 7th day post-tumor implantation; format: functional; details: route intraperitoneal; summary of the method: as §3
Mus musculus [21] = test: Antitumor activity against mouse advanced Lewis lung carcinoma allografted in BDF1 mouse assessed as disease cure at 67 mg/kg, ip administered as single dose on 7th day post-tumor implantation measured for 80 days post-drug treatment; format: functional, organism-based; set-up: dose 67 mg/kg; summary of the method: as §1
[22] = Antitumor activity against mouse advanced Lewis lung carcinoma allografted in BDF1 mouse assessed as increase in host life span at 90 mg/kg, ip administered as single dose on 7th day post-tumor implantation; format: functional; details: route intraperitoneal; summary of the method: as §3
Mus musculus [23] = test: Antitumor activity against mouse advanced Lewis lung carcinoma allografted in BDF1 mouse assessed as disease cure at 90 mg/kg, ip administered as single dose on 7th day post-tumor implantation measured for 80 days post-drug treatment; format: functional, organism-based; set-up: dose 90 mg/kg; summary of the method: as §1

**Q.** With O=NN(CCCl)C(=O)NC1C2CC3CC(C2)CC1C3 (stereo unspecified) as the compound, how does the inhibition (Mus musculus [1]) read?
**A.** Active

**Q.** What about the Ratio [2] of the same compound?
**A.** 0.6

**Q.** What about the Activity (Mus musculus [3]) of the same compound?
**A.** inactive

**Q.** What about the ILS at 144 mg/kg [4] of the same compound?
**A.** 19%

**Q.** And the Activity (Mus musculus [5])?
**A.** inactive

**Q.** And the Activity (Mus musculus [6])?
**A.** inactive

**Q.** And the Activity (Mus musculus [7])?
**A.** inactive

**Q.** Which inhibition (Mus musculus [8]) does the source give for Cc1ccc(S(=O)(=O)NC(=O)N(CCCl)N=O)cc1 here?
**A.** inactive

**Q.** What about the ILS at 62 mg/kg [9] of the same compound?
**A.** 28%

**Q.** What about the inhibition (Mus musculus [1]) of the same compound?
**A.** inactive

**Q.** What about the Activity (Mus musculus [10]) of the same compound?
**A.** inactive

**Q.** And the Activity (Mus musculus [11])?
**A.** inactive

**Q.** And the Activity (Mus musculus [5])?
**A.** inactive

**Q.** What about the ILS [12] of the same compound?
**A.** >25%

**Q.** What about the ILS at 93 mg/kg [13] of the same compound?
**A.** 28%

**Q.** And the inhibition (Mus musculus [14])?
**A.** inactive

**Q.** Which inhibition (Mus musculus [15]) does the source give for O=NN(CCF)C(=O)NC1CC2CCC1C2 (stereo unspecified) here?
**A.** inactive

**Q.** And the Activity (Mus musculus [16])?
**A.** inactive

**Q.** And the ILS at 9 mg/kg [17]?
**A.** 40%

**Q.** Which inhibition (Mus musculus [1]) does the source give for CC1(C)CCC(NC(=O)N(CCF)N=O)CC1 here?
**A.** Active

**Q.** And the Activity (Mus musculus [5])?
**A.** inactive

**Q.** What about the Activity (Mus musculus [18]) of the same compound?
**A.** inactive

**Q.** What about the ILS at 52 mg/kg [19] of the same compound?
**A.** 100%

**Q.** What does the source list for CC[C@H]1CC[C@H](NC(=O)N(CCCl)N=O)CC1?
**A.** inhibition (Mus musculus [1]): Active; ILS at 67 mg/kg [20]: 17%; Activity (Mus musculus [5]): inactive; Activity (Mus musculus [21]): inactive

**Q.** With O=NN(CCCl)C(=O)N[C@H]1CCCC[C@H]1Cl (relative stereo) as the compound, how does the Activity (Mus musculus [5]) read?
**A.** inactive

**Q.** And the ILS [12]?
**A.** >25%

**Q.** What about the ILS at 90 mg/kg [22] of the same compound?
**A.** 62%

**Q.** What about the Activity (Mus musculus [23]) of the same compound?
**A.** inactive
